From ChEMBL document CHEMBL3853352, “Anti-tubercular activities of 5,6,7,8-tetrahydrobenzo[4,5]thieno[2,3-d]pyrimidin-4-amine analogues endowed with high activity toward non-replicative Mycobacterium tuberculosis” (Bioorg Med Chem, 2016)
≈ marks a conversion by molar mass, not a printed value.

How the values were obtained:
[1] = biological target: T1, L-lysine-epsilon aminotransferase (Mycobacterium tuberculosis) (UniProt P9WQ77); experiment: Inhibition of Mycobacterium tuberculosis LAT at 25 uM
T1 sequence (whole entry): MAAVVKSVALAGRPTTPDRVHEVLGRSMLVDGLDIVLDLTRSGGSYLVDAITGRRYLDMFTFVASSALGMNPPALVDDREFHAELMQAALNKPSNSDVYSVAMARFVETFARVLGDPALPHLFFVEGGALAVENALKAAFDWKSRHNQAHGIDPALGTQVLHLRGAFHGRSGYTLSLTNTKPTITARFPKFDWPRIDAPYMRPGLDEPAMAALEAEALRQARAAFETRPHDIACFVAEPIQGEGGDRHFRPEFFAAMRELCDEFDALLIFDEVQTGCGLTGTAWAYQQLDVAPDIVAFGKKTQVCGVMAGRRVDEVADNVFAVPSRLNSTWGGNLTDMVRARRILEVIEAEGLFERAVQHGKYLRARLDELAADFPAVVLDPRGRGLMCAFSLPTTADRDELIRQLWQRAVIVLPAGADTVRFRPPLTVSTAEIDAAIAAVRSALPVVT

[2] = Inhibition of Mycobacterium tuberculosis ADH assessed as decrease in conversion of L-alanine to pyruvate by measuring NADH by spectrophotometry; parameters: species or system Mycobacterium tuberculosis H37Rv
In short: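 Mtb L-AlaDH oxidative deamination of L-alanine to pyruvate at 37 °C. NADH formation read at 340 nm. Compounds tested from 25 µM to 0.5 µM. Background read from the reaction mixture without enzyme. IC50 values calculated from the concentration series.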

[3] = tested on: Mycobacterium tuberculosis; experiment: Binding affinity to Mycobacterium tuberculosis ADH assessed as change in melting temperature by Sypro orange dye based differential scanning fluorimetry
In short: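 Thermal shift assay on Mtb L-AlaDH (100 µg/ml, 10 µl) in 100 mM HEPES-NaOH pH 7.8 with 6 µl of 15× Sypro Orange; compounds added in <10% DMSO. Samples equilibrated 3 min at 25 °C, then ramped to 95 °C in 0.1 °C steps. Tm taken as the lowest point of the first-derivative plot; shift measured against the native protein.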

[4] = Cytotoxicity against mouse RAW264.7 cells assessed as inhibition of cell proliferation at 50 ug/ml after 48 hrs by MTT assay; type: toxicity
In short: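 RAW 264.7 mouse macrophages grown in RPMI with 10% FBS and penicillin/streptomycin, then seeded at about 5000 cells/well on poly-L-lysine-coated plates. Pre-incubated 24 h at 37 °C, 5% CO2, then exposed to compound for 48 h. MTT (0.5 mg/ml) added for 3 h and formazan read at 595 nm.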

[5] = tested on: Mycobacterium tuberculosis; experiment: Antimycobacterial activity against dormant stage of Mycobacterium tuberculosis H37Rv assessed as reduction in bacterial growth under nutrient starved conditions at 10 ug/ml for 7 days measured after 28 days; type: functional
In short: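 H37Rv grown in 7H9/OADC, washed twice and resuspended in PBS, then held in sealed bottles at 37 °C for 6 weeks. Starved cultures exposed to compound at 10 ug/ml for 7 days. Cells diluted 10-fold serially to 10^-6 in 7H9/OADC and plated in triplicate. Incubated 28 days at 37 °C without agitation; wells with visible growth scored positive and MPN calculated.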

[6] = tested on: Mycobacterium tuberculosis H37Rv; experiment: Inhibition of Mycobacterium tuberculosis ADH assessed as decrease in conversion of L-alanine to pyruvate at 25 uM by measuring NADH by spectrophotometry
[7] = tested on: Mycobacterium tuberculosis; experiment: Antimycobacterial activity against Mycobacterium tuberculosis H37Rv after 7 days by MABA; type: functional; conditions: 168 h
In short: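 M. tuberculosis H37Rv inoculum taken from fresh LJ medium, resuspended in 7H9-S (7H9, 0.1% casitone, 0.5% glycerol, OADC), adjusted to McFarland No. 1 and diluted 1:20. Serial two-fold drug dilutions in 7H9-S, with growth and sterile controls. Incubated 7 days at 37 °C in normal atmosphere, then alamar blue added and incubated overnight. MIC = lowest concentration preventing the blue-to-pink change.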

[8] = tested on: Mycobacterium tuberculosis; experiment: Antimycobacterial activity against Mycobacterium tuberculosis H37Rv after 6 days by resazurin assay; type: functional; conditions: 144 h

| Structure (SMILES) | inhibition [1] [%] | IC50 [2] [µM] | ΔTm [3] [°C] | inhibition at 48 h, 50 ug/ml [4] [%] | fold change (FC) [5] | inhibition [6] [%] | MIC [7] [µM] | MIC [8] [µM] |
| --- | --- | --- | --- | --- | --- | --- | --- | --- |
| CCc1nc(NCCc2ccccc2)c2c3c(sc2n1)CCCC3 | < 50 | 1.82 | 1.4 | 25.2 | >1 | 50 | 37 (≈ 12.5 µg/mL) | – |
| Cc1cccc(-c2nc(Nc3ccncn3)c3c(C)csc3n2)n1 | – | – | – | – | – | – | – | 0.76 (≈ 0.254 µg/mL) |
